Measurements taken from the RNAGym collection of RNA variant scans (doi:10.1126/science.aae0568).
Variants at the floor of the assay were thinned out.

B1: tRNA (parent)
chain: GUUCCGUUGGCGUAAUGGUAACGCGUCUCCCUCCUAAGGAGAAGACUGCGGGUUCGAGUCCCGUACGGAACG

Variants of: B1
Test: yeast fitness relative to wild type (ratio to wild type); higher = fitter; tRNA-Arg(CCU), competitive growth, 37 C, YPD
Method in brief: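 Variants of the tRNA-Arg(CCU) gene, chemically synthesised with a 3% per-site mutation rate at 69 sites, were placed at the native genomic locus in Saccharomyces cerevisiae. The pooled strains were competed in YPD at 37°C for 24 hours in six parallel replicates. Gene amplicons from the start population and from each end population were read by 100-nucleotide paired-end sequencing. Darwinian fitness relative to wild type came from changes in genotype frequencies; genotypes needed ≥ 100 starting reads, and estimates < 0.5 were set to 0.5.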

Point of comparison: GUUCCGUUGGCGUAAUGGUAACGCGUCUCACUCCUAAGGAGAAGGCUGCGGGAUCGAGUCCCGUACGGAACG [C30A A45G U53A], yeast fitness 1.1. Against it:
- GUUCCGUUGGCGUAAUGGUAACGCGUCUUCCUCCUAAGGAGAAGACUGCGCGUUCGAGUCCCGUACAGAACG [C29U G51C G67A] — lower, ≤ 0.5
- GUUCCGUUGGCGUAAUGGUAACGCGUCUCACUCCUCAAGAGAAGACUGCGGGUUCGAGUCCCGUACGGAACG [C30A A36C G38A] — lower, ≤ 0.5
- GUUCCGUUGGCGUAAUGGUAACGCGUCUCACUCCUACGGAGAAGACUGCGGGUUCGAGUCCCGUACGGAACG [C30A A37C] — lower, 0.772
- GUUCCGUUGGCGUAAUGGUAACGCGUCUCACUCCUAAGGCGAAGAUUGCGGGUUCGAGUUCCGUAUGGAACG [C30A A40C C46U C60U C66U] — lower, ≤ 0.5
- GUUCCGUUGGCGUAAUGGUAACGCGUCUUCCUCCAAAGGAGAAGACUGCGGGUUCGAGUCGCGUACGGAACG [C29U U35A C61G] — lower, ≤ 0.5
- GUUCCGUUGGCGUAAUGGUAACGCGUCUCACUCCUAAGGAGAAGACUGCGGGUUCGAGUCCCGUGCGGAACG [C30A A65G] — lower, 1.02
- GUUCCGUUGGCGUAAUGGUAACGCGUCUCACUCCUAAGGAGAAGACUGCGGGUUCGAGUCCCGUUCGGAACG [C30A A65U] — lower, 0.802
- GUUCCGUUGGCGUAAUGGUAACGCGUCUCACUCCUAAGGAGAAGACUGCGGGUUCGAGUCCCGUCCGGAACG [C30A A65C] — lower, 0.814
- GUUCCGUUGGCGUAAUGGUAACGCGUCUUCCUCCUAAGGAGAAGACUGCGGGUUCGAGUCCCGUACAGAACG [C29U G67A] — lower, 0.771
- GUUCCGUUGGCGUAAUGGUAACGCGUCUUCCUCCUAAGGAGAAGACUGCGGGUUCGAGUCCCGUACCGAACG [C29U G67C] — lower, 0.848
- GUUCCGUUGGCGUAAUGGUAACGCGUCUCACUCCUAGGGAGAAGACUGCGGGUUCGGGUCCCGUACGGAACG [C30A A37G A57G] — lower, ≤ 0.5
- GUUCCGUUGGCGUAAUGGUAACGCGUCUCACUCCUUAGGAGAAGACUGCGGGUUCGAGUUCCGUACGGCACG [C30A A36U C60U A69C] — lower, 0.6
- GUUCCGUUGGCGUAAUGGUAACGCGUCUUCCUCCUAAGGAGAAGACAGCGGGUUCGAGUCCCGUACGGAACG [C29U U47A] — lower, 0.795
- GUUCCGUUGGCGUAAUGGUAACGCGUCUUCCUCCUAAGGAGAAGACCGCGGGUUCGAGUCCCGUACGGAACG [C29U U47C] — lower, 0.923
- GUUCCGUUGGCGUAAUGGUAACGCGUCUUCCUCCUAAGGAGAAGACUGCGGGUUCGAGUCCCGUACUGUACG [C29U G67U A69U] — lower, ≤ 0.5
- GUUCCGUUGGCGUAAUGGUAACGCGUCUUCCUCCUAAGGAGAAGACUGCGGGUACGAGUCCCGUACGGAACG [C29U U54A] — lower, 0.627
- GUUCCGUUGGCGUAAUGGUAACGCGUCUCAUUCCUAAGGAGAAGACUGCGGGUUCGAGUGCCGUACGGAACG [C30A C31U C60G] — lower, 0.565
- GUUCCGUUGGCGUAAUGGUAACGCGUCUCACUCCUAAGGAGAAGACUGCGGGUUCGUGUCCCGUACGGAACG [C30A A57U] — lower, 0.768
- GUUCCGUUGGCGUAAUGGUAACGCGUCUCACUCCUACCGAGAAGACUGCGGGUUCGAGUCCCGUACGGAACG [C30A A37C G38C] — lower, ≤ 0.5
- GUUCCGUUGGCGUAAUGGUAACGCGUCUCAUUCCUAAGGAGAAGCCUGCGGGUUCGAGUCCCGUACGGAACG [C30A C31U A45C] — lower, 0.663
- GUUCCGUUGGCGUAAUGGUAACGCGUCUCACUCCUUAGGAGGAGACUGCGGGUUCGAGUUCCGUACGGCACG [C30A A36U A42G C60U A69C] — lower, ≤ 0.5
- GUUCCGUUGGCGUAAUGGUAACGCGUCUCACUCCUAAGGCGAAGACUGCGGGUUCAAGUCCCGUACGGAACG [C30A A40C G56A] — lower, ≤ 0.5
- GUUCCGUUGGCGUAAUGGUAACGCGUCUCACUCCUCAGGAGAAGAGUGCGGGUUCGAGUCCCGUACGGAACG [C30A A36C C46G] — lower, 0.532
- GUUCCGUUGGCGUAAUGGUAACGCGUCUCACUCCUGAGGAGAAGACUGCGGGUUCGAGUCCCGUGCGGAACG [C30A A36G A65G] — lower, 0.648
- GUUCCGUUGGCGUAAUGGUAACGCGUCUUCCUCCCAAGGAGAACACUGUGGGUUCGUGUCCCAUACGGAACG [C29U U35C G44C C49U A57U G63A] — lower, ≤ 0.5
- GUUCCGUUGGCGUAAUGGUAACGCGUCUCACUCCUAAGGAGGAGACUGCGGGUACGCGUCCCGUACGGAACG [C30A A42G U54A A57C] — lower, ≤ 0.5
- GUUCCGUUGGCGUAAUGGUAACGCGUCUCACUCCUAUGGAGAACACUGCGGGAUCGAGUCCCGUACGGAACG [C30A A37U G44C U53A] — lower, ≤ 0.5
- GUUCCGUUGGCGUAAUGGUAACGCGUCUUCCUCCUAAGGAGAAGACUGCGGGUUCGAGUCCCGUACGAAACG [C29U G68A] — lower, 0.937
- GUUCCGUUGGCGUAAUGGUAACGCGUCUUCCUCCUAAGGAGAAGACUGCGGGUUCGAGUCCCGUACGUAACG [C29U G68U] — lower, 0.803
- GUUCCGUUGGCGUAAUGGUAACGCGUCUCACUCCUGAGGAGAAGACUGCGGGUUCGAGUCCCGUACCGAACG [C30A A36G G67C] — lower, 0.537
- GUUCCGUUGGCGUAAUGGUAACGCGUCUCACUCGUAAGGAGAAGACUGCAGGUUCGAGUCCUGUAAGGAACG [C30A C34G G50A C62U C66A] — lower, ≤ 0.5
- GUUCCGUUGGCGUAAUGGUAACGCGUCUCACUCCUAAGGGGAAGACUGCGGGUUCGAGGCCCGUACGGACCG [C30A A40G U59G A70C] — lower, ≤ 0.5
- GUUCCGUUGGCGUAAUGGUAACGCGUCUCACUCCUACGGAAAUCACUGCGGGUUCGAGUCCCGUACGGAACG [C30A A37C G41A A43U G44C] — lower, ≤ 0.5
- GUUCCGUUGGCGUAAUGGUAACGCGUCUUCCUCCUAAGGAGAAGACCGCGGGUUCGAGUCCCGUACUGUACG [C29U U47C G67U A69U] — lower, ≤ 0.5
- GUUCCGUUGGCGUAAUGGUAACGCGUCUUCCCCCGAAGGAGAAGACUGCGGGUUCGAGUCCCGUACGGAUCG [C29U U32C U35G A70U] — lower, ≤ 0.5
- GUUCCGUUGGCGUAAUGGUAACGCGUCUUCCCCCUAAGGAGAAGACUGCGCGUUCGAGUCCCGUACGGAACG [C29U U32C G51C] — lower, ≤ 0.5
